Measurements published in ChEMBL document CHEMBL4765270, “Piperidine propionamide as a scaffold for potent sigma-1 receptor antagonists and mu opioid receptor agonists for treating neuropathic pain” (Eur J Med Chem, 2020).
Calls of active or inactive are those of the source. No cut-off for these calls is given here.

Tests used:
[1] = target: Sigma non-opioid intracellular receptor 1 (Cavia porcellus, UniProt Q60492); test: Displacement of [3H]-(+)-pnetazocin from sigma1 receptor in guinea pig brain membrane incubated for 150 mins by liquid scintillation counting method; format: cell membranes
Sigma non-opioid intracellular receptor 1, sequence (Q60492 whole entry): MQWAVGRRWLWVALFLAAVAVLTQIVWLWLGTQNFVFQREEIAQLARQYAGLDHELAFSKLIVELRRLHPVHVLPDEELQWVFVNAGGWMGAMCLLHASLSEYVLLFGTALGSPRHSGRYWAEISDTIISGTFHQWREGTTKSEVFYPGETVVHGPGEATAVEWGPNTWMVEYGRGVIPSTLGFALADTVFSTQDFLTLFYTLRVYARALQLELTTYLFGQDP

Homo sapiens [2] = organism: Homo sapiens; test: Inhibition of sigma 2 receptor (unknown origin) at 1 uM relative to control
[3] = target: Histamine H3 receptor (Homo sapiens) (UniProt Q9Y5N1); test: Inhibition of histamine H3 receptor (unknown origin) at 1 uM relative to control
Histamine H3 receptor (Homo sapiens), sequence (Q9Y5N1 whole entry): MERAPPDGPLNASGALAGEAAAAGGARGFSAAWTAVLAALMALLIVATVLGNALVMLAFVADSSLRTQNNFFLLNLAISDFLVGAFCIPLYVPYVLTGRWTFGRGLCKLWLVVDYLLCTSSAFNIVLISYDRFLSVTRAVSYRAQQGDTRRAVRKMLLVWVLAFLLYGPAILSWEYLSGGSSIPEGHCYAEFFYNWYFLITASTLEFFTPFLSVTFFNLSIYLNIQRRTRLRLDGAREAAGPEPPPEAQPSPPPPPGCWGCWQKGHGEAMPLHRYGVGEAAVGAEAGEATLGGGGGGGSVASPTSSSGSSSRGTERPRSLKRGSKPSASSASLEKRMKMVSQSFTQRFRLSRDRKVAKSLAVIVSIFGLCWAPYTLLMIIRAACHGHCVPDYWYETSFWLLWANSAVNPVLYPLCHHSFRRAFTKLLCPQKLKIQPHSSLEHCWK

[4] = target: T1, 5-hydroxytryptamine receptor 1A (Homo sapiens) (UniProt P08908); test: Inhibition of 5HT1A receptor (unknown origin) at 1 uM relative to control
T1 sequence (whole entry): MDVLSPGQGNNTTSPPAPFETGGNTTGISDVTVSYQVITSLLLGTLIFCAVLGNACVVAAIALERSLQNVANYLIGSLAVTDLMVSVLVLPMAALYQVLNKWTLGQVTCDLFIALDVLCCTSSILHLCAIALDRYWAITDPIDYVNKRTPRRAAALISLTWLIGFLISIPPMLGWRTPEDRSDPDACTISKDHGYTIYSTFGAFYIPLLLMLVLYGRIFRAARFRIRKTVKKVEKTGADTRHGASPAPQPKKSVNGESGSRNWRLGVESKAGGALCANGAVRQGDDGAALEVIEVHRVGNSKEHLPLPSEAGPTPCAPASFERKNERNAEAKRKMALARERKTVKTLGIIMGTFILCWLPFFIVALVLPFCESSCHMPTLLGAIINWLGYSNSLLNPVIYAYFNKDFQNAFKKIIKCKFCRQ

[5] = target: 5-hydroxytryptamine receptor 2A (Homo sapiens) (UniProt P28223); test: Inhibition of 5HT2A receptor (unknown origin) at 1 uM relative to control
5-hydroxytryptamine receptor 2A (Homo sapiens), sequence (P28223 whole entry): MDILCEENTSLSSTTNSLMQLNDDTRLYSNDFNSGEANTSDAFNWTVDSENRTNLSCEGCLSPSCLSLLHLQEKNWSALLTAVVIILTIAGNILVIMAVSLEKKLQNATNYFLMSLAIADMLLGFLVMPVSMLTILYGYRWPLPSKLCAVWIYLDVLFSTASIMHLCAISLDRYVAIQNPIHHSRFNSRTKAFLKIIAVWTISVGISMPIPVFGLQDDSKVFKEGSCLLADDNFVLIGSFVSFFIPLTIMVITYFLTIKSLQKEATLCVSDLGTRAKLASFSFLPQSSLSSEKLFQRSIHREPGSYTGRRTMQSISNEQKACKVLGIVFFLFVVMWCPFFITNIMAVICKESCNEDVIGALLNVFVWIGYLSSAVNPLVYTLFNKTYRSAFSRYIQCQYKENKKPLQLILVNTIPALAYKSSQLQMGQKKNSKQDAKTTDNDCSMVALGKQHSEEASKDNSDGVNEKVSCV

[6] = target: Sodium-dependent serotonin transporter (Homo sapiens) (UniProt P31645); test: Inhibition of 5-HT transporter (unknown origin) at 1 uM relative to control
Sodium-dependent serotonin transporter (Homo sapiens), sequence (P31645 whole entry, looked up): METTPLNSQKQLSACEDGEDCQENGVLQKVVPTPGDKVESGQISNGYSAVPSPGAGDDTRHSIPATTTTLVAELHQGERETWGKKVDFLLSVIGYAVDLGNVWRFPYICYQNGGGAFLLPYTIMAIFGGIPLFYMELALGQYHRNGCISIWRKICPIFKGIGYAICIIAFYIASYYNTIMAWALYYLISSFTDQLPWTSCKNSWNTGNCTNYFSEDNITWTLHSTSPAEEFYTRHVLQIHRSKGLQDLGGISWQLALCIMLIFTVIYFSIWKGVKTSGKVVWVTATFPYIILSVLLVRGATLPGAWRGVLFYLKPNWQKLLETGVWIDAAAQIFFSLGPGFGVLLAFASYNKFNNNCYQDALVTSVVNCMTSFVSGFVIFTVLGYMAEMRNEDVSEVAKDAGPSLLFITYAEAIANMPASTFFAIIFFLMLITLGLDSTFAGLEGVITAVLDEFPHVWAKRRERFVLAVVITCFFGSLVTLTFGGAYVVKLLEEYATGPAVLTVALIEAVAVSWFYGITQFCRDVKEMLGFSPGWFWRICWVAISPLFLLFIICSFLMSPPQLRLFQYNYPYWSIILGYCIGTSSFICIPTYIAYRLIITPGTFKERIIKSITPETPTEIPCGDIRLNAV

[7] = target: Sodium-dependent noradrenaline transporter (Homo sapiens) (UniProt P23975); test: Inhibition of noradrenaline transporter (unknown origin) at 1 uM relative to control
Sodium-dependent noradrenaline transporter (Homo sapiens), sequence (P23975 whole entry): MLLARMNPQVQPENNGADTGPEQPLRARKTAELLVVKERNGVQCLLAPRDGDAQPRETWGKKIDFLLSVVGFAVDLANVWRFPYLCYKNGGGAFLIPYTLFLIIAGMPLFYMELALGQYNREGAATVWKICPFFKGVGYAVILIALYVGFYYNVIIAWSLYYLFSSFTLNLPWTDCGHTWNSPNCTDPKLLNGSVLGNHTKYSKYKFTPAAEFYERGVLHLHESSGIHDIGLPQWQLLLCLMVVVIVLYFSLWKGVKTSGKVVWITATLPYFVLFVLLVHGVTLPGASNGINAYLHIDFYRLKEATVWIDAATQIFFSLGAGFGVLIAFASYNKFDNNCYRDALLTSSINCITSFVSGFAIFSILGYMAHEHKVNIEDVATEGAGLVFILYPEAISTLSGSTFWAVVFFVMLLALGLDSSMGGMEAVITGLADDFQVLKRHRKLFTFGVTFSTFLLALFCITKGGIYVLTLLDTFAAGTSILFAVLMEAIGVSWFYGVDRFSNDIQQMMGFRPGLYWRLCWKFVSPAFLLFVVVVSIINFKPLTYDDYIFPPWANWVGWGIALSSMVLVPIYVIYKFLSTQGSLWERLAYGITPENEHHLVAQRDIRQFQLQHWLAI

[8] = target: Cannabinoid receptor 1 (Homo sapiens) (UniProt P21554); test: Inhibition of CB1 receptor (unknown origin) at 1 uM relative to control
Cannabinoid receptor 1 (Homo sapiens), sequence (P21554 whole entry): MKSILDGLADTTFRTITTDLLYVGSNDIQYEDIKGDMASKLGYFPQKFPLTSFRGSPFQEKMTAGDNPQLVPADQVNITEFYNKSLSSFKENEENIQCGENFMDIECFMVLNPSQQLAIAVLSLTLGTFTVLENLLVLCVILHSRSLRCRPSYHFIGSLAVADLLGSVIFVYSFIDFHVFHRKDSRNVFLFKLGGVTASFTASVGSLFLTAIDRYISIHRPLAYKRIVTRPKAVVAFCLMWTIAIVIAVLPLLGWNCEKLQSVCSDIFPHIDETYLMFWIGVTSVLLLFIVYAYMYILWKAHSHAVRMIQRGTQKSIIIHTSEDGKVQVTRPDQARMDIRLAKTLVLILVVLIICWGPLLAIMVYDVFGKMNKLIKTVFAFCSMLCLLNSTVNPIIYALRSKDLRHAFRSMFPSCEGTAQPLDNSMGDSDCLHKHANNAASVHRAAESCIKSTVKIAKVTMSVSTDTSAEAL

[9] = target: Cannabinoid receptor 2 (Homo sapiens) (UniProt P34972); test: Inhibition of CB2 receptor (unknown origin) at 1 uM relative to control
Cannabinoid receptor 2 (Homo sapiens), sequence (P34972 whole entry): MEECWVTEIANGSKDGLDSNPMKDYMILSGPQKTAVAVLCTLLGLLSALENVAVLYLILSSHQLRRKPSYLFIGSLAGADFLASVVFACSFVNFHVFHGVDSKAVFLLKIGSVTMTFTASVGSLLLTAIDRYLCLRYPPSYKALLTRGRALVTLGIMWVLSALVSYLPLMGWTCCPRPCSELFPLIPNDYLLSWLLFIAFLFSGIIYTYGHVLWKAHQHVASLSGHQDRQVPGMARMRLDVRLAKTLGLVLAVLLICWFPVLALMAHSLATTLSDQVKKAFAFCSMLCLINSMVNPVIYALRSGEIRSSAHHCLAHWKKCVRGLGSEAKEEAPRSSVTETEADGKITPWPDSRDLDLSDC

Homo sapiens [10] = organism: Homo sapiens; test: Inhibition of adrenergic alpha2 receptor (unknown origin) at 1 uM relative to control
Homo sapiens [11] = organism: Homo sapiens; test: Inhibition of adrenergic alpha1 receptor (unknown origin) at 1 uM relative to control
Homo sapiens [12] = organism: Homo sapiens; test: Inhibition of NMDA receptor (unknown origin) at 1 uM relative to control
[13] = Toxicity in sc dosed ICR mouse assessed as mortality after 24 hrs; format: organism-based; conditions: in vivo
Mus musculus [14] = test: Antiallodynic activity against formalin-induced nociceptive behavior in ICR mouse assessed as licking/biting time at 50 mg/kg, sc pre-treated for 30 mins followed by formalin-stimulation and measured up to 5 mins; format: functional; conditions: time min <=35
Method in brief: (§1)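 Male/female unspecified ICR mice (n=10 per group) given test compound s.c. or vehicle 30% PEG 400 (4 mL/kg) 30 min before intraplantar injection of 100 µL 5% formalin (1.85% formaldehyde) into right hind paw; time spent licking/biting recorded 0-5 min (phase I) and 15-45 min (phase II); antinociception % = (LT vehicle − LT drug)/LT vehicle × 100; mean ± SEM.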

Mus musculus [15] = test: Antiallodynic activity against formalin-induced nociceptive behavior in ICR mouse assessed as licking/biting time at 50 mg/kg, sc pre-treated for 30 mins followed by formalin-stimulation and measured up to 15 to 30 mins; format: functional; conditions: time min <=45; method in brief: as §1
Mu-type opioid receptor = Mu-type opioid receptor (Cavia porcellus, UniProt P97266); test: Displacement of [3H]DAMGO from mu opioid receptor in guinea pig brain membrane incubated for 2.5 hrs by scintillation counting method; format: cell membranes
Mu-type opioid receptor, sequence (P97266 whole entry): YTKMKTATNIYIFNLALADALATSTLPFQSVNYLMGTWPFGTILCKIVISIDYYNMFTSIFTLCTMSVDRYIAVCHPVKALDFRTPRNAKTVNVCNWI

[16] = Therapeutic index, ratio of LD50 for toxicity in ICR mouse to ED50 for antiallodynic activity against formalin-induced nociceptive behavior in ICR mouse; conditions: read-out: Ratio LD50/ED50
Method in brief: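 TI = LD50/ED50: LD50 from s.c. acute toxicity in mice, ED50 from phase II of formalin test (s.c. dosing 30 min before formalin, 12.5–100 mg/kg).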

Rattus norvegicus [17] = test: Antinociceptive activity in CCI-induced Sprague-Dawley rat model of neuropathic pain assessed as paw withdrawal latency at 50 mg/kg, sc after 15 days; format: functional, organism-based; conditions: time 15.0 day
Mus musculus [18] = test: Antiallodynic activity against formalin-induced nociceptive behavior in ICR mouse assessed as licking/biting time at 12.5 mg/kg, sc pre-treated for 30 mins followed by formalin-stimulation and measured up to 15 to 30 mins; format: functional; conditions: time min <=45; method in brief: as §1
Mus musculus [19] = test: Antiallodynic activity against formalin-induced nociceptive behavior in ICR mouse assessed as licking/biting time at 25 mg/kg, sc pre-treated for 30 mins followed by formalin-stimulation and measured up to 15 to 30 mins; format: functional; conditions: time min <=45; method in brief: as §1
Mus musculus [20] = test: Antiallodynic activity against formalin-induced nociceptive behavior in ICR mouse assessed as licking/biting time at 100 mg/kg, sc pre-treated for 30 mins followed by formalin-stimulation and measured up to 15 to 30 mins; format: functional; conditions: time min <=45; method in brief: as §1
Mus musculus [21] = test: Antiallodynic activity against formalin-induced nociceptive behavior in sc dosed ICR mouse assessed as licking/biting time pre-treated for 30 mins followed by formalin-stimulation and measured up to 15 to 30 mins; format: functional; conditions: dose 12.5-100 mg/kg, time min <=45; method in brief: as §1
Rattus norvegicus [22] = test: Antinociceptive activity in CCI-induced sc dosed Sprague-Dawley rat model of neuropathic pain assessed as paw withdrawal latency after 15 days; format: functional; conditions: 360 h, time 15 day

SMILES: CCC(=O)N(CCN1CCC(Cc2ccccc2)CC1)c1ccccn1
- Ki [1]: 0.402 µM

SMILES: CCC(=O)N(CCN1CCC(Cc2ccc(F)cc2)CC1)c1ccc(C)cc1
- Ki [1]: 0.0024 µM

SMILES: CCC(=O)N(CCN1CCC(CCCc2ccccc2)CC1)c1ccc(OC)cc1
- Ki [1]: 0.893 µM

SMILES: CCC(=O)N(CCCN1CCC(Cc2ccccc2)CC1)c1ccc(OC)cc1
- Ki [1]: 0.0022 µM

SMILES: CCC(=O)N(CCN1CCC(Cc2ccccc2)CC1)c1cccc(C(F)(F)F)n1
- Ki [1]: 0.835 µM

SMILES: CCC(=O)N(CCN1CCC(Cc2ccccc2)CC1)c1cc(F)c(F)c(F)c1
- Ki [1]: 0.573 µM

SMILES: CCC(=O)N(CCCCN1CCC(Cc2ccccc2)CC1)c1ccc(OC)cc1
- Ki [1]: 0.018 µM

SMILES: CCC(=O)N(CCN1CCC(Cc2ccc(C)cc2)CC1)c1ccc(OC)cc1
- Ki [1]: 0.035 µM

SMILES: CCC(=O)N(CCN1CCC(Cc2ccccc2)CC1)c1ccc(C)cc1
- Ki [1]: 0.0016 µM

SMILES: CCC(=O)N(CCN1CCC(Cc2ccccc2)CC1)c1ccc(OC)cc1
- Ki [1]: 0.0015 µM

SMILES: CCC(=O)N(CCN1CCC(Cc2ccc(F)cc2)CC1)c1ccc(F)cc1
- Ki [1]: 0.0013 µM
- inhibition (Homo sapiens [2]): 31.8%
- inhibition [3]: 9.75%
- inhibition [4]: 23%
- inhibition [5]: 34.4%
- inhibition [6]: 44.6%
- inhibition [7]: 28.8%
- inhibition [8]: 17.4%
- inhibition [9]: 19.9%
- inhibition (Homo sapiens [10]): 32.3%
- inhibition (Homo sapiens [11]): 39.9%
- inhibition (Homo sapiens [12]): 20.5%
- LD50 at 24 h [13]: 416 mg/kg
- Time (Mus musculus [14]): 36 s
- Time (Mus musculus [15]): 110 s

SMILES: C[C@@H]1[C@@H]2Cc3ccc(O)cc3[C@]1(C)CCN2CCc1ccccc1
- Ki (Mu-type opioid receptor): 0.0002 µM

SMILES: C[C@H]1[C@H]2Cc3ccc(O)cc3[C@@]1(C)CCN2CCc1ccccc1
- Ki (Mu-type opioid receptor): 0.055 µM

SMILES: Cc1cc(OCCN2CCOCC2)nn1-c1ccc2ccccc2c1
- LD50 at 24 h [13]: 357 mg/kg
- Activity (Mus musculus [14]): Active
- Time (Mus musculus [15]): 273 s
- selectivity ratio [16]: 12
- Activity (Rattus norvegicus [17]): Active

SMILES: CCC(=O)N(CCN1CCC(Cc2ccc(F)cc2)CC1)c1ccc(OC)cc1
- Ki [1]: 0.00186 µM
- inhibition (Homo sapiens [2]): 29.1%
- inhibition [3]: 34.6%
- inhibition [4]: 45.2%
- inhibition [5]: 43.6%
- inhibition [6]: 10.9%
- inhibition [7]: 18.5%
- inhibition [8]: 20.8%
- inhibition [9]: 32.6%
- inhibition (Homo sapiens [10]): 45.9%
- inhibition (Homo sapiens [11]): 24.7%
- inhibition (Homo sapiens [12]): 14.3%
- LD50 at 24 h [13]: 397 mg/kg
- Time (Mus musculus [14]): 21 s
- Time (Mus musculus [15]): 63 s
- Time (Mus musculus [18]): 201 s
- Time (Mus musculus [19]): 108 s
- Time (Mus musculus [20]): 41 s
- Activity (Mus musculus [21]): Dose-dependent effect
- ED50 (Mus musculus [21]): 15.1 mg/kg
- ED50 (Rattus norvegicus [22]): 44.1 mg/kg

SMILES: CCC(=O)N(CCN1CCC(Cc2ccccc2)CC1)C(C)c1ccccc1 (configuration not stated)
- Ki [1]: 0.0174 µM

SMILES: CCC(=O)N(CCN1CCC(Cc2ccc(C)cc2)CC1)c1ccc(F)cc1
- Ki [1]: 0.047 µM

SMILES: CCC(=O)N(CCN1CCC(Cc2ccc(C)cc2)CC1)c1ccc(C)cc1
- Ki [1]: 0.029 µM

SMILES: CCC(=O)N(CCN1CCC(Cc2ccccc2)CC1)c1ncccc1F
- Ki [1]: 0.506 µM

SMILES: CCC(=O)N(CCN1CCC(c2ccccc2)CC1)c1ccc(OC)cc1
- Ki [1]: 0.039 µM

SMILES: CCC(=O)N(CCN1CCC(Cc2ccccc2)CC1)Cc1ccccc1
- Ki [1]: 0.0187 µM

SMILES: CCC(=O)N(CCCCCN1CCC(Cc2ccccc2)CC1)c1ccc(OC)cc1
- Ki [1]: 0.042 µM

SMILES: CCC(=O)N(CCc1ccccc1)CCN1CCC(Cc2ccccc2)CC1
- Ki [1]: 0.269 µM

SMILES: CCC(=O)N(CCN1CCC(CCc2ccccc2)CC1)c1ccc(OC)cc1
- Ki [1]: 0.372 µM
